In one series the target is human GSK-3β (Homo sapiens, UniProt P49841). Nature of the series: In vitro GSK-3β inhibition: phosphorylation of primed substrate. The series is classed as biochemical.
A short description of series [1]: Mouse liver microsomal stability. The series is classed as in vitro ADME. To be noted: 60 min, 1 and 10 μM. (In general: Liver microsomes are a subcellular fraction often used to study metabolism.)
The next series concerns 15 kinases. Nature of the series: Selectivity studies against 15 kinases. The series is classed as biochemical. To be noted: 15 kinases (Supporting Information).
Another series addresses T1, CYP1A2 (Homo sapiens, UniProt P05177).
T1 sequence (P05177 1-516): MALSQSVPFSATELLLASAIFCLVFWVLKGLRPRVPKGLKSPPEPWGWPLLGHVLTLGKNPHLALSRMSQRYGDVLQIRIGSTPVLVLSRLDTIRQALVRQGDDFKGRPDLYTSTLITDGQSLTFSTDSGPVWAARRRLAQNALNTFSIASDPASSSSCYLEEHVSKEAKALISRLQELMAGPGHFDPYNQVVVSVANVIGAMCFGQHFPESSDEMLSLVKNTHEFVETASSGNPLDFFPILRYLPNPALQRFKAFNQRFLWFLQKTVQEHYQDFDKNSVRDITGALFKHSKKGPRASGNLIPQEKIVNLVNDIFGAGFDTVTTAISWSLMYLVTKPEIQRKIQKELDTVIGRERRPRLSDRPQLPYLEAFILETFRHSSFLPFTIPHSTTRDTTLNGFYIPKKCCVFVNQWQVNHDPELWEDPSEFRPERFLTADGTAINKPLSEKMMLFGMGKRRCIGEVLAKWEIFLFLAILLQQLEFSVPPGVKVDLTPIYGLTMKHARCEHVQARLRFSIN
Nature of the series: Cytochrome P450 inhibition. To be noted: up to 10 μM of 3a. The series is classed as in vitro ADME.

The target in another series is T2, CYP2B6 (Homo sapiens, UniProt P20813).
T2 sequence (P20813 1-491): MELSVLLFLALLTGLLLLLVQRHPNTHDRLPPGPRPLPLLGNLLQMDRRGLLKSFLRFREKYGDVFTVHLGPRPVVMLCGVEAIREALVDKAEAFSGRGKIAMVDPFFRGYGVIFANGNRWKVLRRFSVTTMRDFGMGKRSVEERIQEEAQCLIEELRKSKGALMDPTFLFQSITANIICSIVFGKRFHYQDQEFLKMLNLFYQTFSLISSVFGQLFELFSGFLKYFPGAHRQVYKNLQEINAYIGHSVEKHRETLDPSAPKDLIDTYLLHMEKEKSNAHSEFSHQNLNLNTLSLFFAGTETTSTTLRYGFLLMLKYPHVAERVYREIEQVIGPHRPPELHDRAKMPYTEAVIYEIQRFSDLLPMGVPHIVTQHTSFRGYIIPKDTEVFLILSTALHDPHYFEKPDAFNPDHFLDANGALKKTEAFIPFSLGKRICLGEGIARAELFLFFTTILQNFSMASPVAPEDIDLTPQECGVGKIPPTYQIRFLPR
Nature of the series: Cytochrome P450 inhibition. The series is classed as in vitro ADME. To be noted: up to 10 μM of 3a.

Series [2] in a line: Human liver microsomal stability. The series is classed as in vitro ADME. To be noted: 60 min, 1 and 10 μM.
Series [3] relates to C57BL/6J male mice. Nature of the series: Amphetamine–chlordiazepoxide locomotor hyperactivity procedure. The series is classed as in vivo.
A short description of series [4]: Aqueous solubility, HPLC-based method. The series is classed as physicochemical.
The next series has as its target CYP2C9 (Homo sapiens, UniProt P11712). Nature of the series: Cytochrome P450 inhibition. The series is classed as in vitro ADME. To be noted: up to 10 μM of 3a.
The target of a further series is CYP2D6 (Homo sapiens, UniProt P10635). Put plainly: Cytochrome P450 inhibition. To be noted: up to 10 μM of 3a. The series is classed as in vitro ADME.
The subject of series [5] is C57BL/6J male mice. Nature of the series: Prepulse inhibition of the acoustic startle response. The series is classed as in vivo. To be noted: 30 min pretreatment. Put shortly:
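Male C57BL/6J mice given test compound (10 or 25 mgkg−1) or vehicle i.p. in 10% DMSO, 30 min before testing. 5 min habituation to 70 dB background noise, then six startle-alone trials. Ten blocks of randomized null, 120 dB startle, prepulse (4/8/12 dB above background)+startle, and prepulse-alone trials. PPI = [1−(prepulse+startle)/startle amplitude]×100%. n=8–14 per group; repeated-measures ANOVA.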

Another series addresses CYP3A4 (Homo sapiens, UniProt P08684). Nature of the series: Cytochrome P450 inhibition. The series is classed as in vitro ADME. To be noted: up to 10 μM of 3a.
The test system of a further series is ClockΔ19 mutant mice. Nature of the series: Locomotor activity in CLOCK mutant mice. The series is classed as in vivo. To be noted: 12.5 mgkg^−1 i.p. once a day for five days, 2 h recording.
A further series deals with CYP2C19 (Homo sapiens, UniProt P33261). Put plainly: Cytochrome P450 inhibition. The series is classed as in vitro ADME. To be noted: up to 10 μM of 3a.
Setting [6] is: primed substrate 20 μm, 10 μm ATP, tested at Reaction Biology Inc.

Like-named read-outs stand apart in the source and are kept apart here.

human GSK-3β, sequence (P49841 whole entry): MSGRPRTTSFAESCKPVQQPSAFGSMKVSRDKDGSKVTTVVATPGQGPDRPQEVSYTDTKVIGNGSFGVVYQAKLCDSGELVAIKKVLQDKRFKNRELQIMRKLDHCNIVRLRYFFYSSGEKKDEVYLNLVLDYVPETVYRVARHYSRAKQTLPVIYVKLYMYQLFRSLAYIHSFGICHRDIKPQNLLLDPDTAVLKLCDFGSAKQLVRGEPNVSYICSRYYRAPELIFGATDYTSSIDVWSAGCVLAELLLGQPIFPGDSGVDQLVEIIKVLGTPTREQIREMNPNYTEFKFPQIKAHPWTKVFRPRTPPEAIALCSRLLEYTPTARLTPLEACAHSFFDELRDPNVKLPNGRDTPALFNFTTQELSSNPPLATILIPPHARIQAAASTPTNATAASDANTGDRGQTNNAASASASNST
CYP2C9, sequence (P11712 whole entry): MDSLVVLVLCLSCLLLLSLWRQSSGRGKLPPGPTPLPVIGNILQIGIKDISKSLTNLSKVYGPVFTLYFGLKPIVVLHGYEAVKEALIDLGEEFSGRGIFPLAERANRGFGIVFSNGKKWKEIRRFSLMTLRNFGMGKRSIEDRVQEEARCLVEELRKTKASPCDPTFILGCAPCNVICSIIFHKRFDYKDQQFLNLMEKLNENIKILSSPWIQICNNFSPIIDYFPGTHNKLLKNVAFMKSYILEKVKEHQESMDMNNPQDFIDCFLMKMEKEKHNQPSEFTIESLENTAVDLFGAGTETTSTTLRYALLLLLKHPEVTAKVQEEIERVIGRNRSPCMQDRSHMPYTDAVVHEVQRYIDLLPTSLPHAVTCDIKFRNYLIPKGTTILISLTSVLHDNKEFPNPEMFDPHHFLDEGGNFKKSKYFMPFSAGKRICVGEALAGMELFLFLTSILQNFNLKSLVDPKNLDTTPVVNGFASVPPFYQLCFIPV
CYP2C19, sequence (P33261 whole entry): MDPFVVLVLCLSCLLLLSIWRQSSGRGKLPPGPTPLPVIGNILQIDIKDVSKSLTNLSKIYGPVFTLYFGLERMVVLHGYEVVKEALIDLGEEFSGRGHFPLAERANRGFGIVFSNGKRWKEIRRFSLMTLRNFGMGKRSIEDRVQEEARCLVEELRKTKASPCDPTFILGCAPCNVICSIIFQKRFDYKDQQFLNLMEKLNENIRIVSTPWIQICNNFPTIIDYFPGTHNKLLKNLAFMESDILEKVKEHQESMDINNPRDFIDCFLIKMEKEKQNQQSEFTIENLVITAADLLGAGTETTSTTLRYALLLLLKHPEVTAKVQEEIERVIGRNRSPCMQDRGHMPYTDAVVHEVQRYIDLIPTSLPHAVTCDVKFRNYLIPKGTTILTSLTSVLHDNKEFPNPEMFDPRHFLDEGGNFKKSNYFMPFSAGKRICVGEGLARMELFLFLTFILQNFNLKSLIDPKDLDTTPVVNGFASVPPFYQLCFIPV
CYP2D6, sequence (P10635 whole entry): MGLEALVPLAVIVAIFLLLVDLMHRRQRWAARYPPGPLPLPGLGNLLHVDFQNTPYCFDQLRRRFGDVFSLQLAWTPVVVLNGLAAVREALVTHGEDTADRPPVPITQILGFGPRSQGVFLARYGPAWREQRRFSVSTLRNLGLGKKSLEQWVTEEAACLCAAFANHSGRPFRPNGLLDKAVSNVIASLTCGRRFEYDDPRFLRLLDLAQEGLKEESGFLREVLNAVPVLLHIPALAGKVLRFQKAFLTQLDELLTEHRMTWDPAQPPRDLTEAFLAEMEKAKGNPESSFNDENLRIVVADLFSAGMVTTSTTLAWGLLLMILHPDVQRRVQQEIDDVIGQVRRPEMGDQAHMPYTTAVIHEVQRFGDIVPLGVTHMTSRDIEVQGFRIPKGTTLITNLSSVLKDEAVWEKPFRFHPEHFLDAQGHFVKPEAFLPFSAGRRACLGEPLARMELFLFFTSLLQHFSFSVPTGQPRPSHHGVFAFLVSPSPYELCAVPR
CYP3A4, sequence (P08684 whole entry): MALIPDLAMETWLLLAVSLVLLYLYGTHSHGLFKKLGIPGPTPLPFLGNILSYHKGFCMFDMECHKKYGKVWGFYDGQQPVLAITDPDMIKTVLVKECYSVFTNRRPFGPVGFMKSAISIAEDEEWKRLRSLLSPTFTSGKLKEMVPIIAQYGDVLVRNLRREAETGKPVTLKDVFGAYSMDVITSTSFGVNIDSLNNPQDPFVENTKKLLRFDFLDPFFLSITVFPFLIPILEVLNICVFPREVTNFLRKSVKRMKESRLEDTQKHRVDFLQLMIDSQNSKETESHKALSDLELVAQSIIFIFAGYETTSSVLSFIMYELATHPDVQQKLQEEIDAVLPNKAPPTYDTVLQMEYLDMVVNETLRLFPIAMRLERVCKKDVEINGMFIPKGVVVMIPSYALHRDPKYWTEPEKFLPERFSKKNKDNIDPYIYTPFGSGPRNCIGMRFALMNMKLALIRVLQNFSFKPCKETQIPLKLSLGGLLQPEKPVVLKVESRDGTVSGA

For `O=C1NC(=O)C(c2cn(C3CCNCC3)c3ccc(F)cc23)=C1c1coc2ccccc12` [Compound 3d, 3-Benzofuran-3-yl-4-(5-fluoro-1-piperidin-4-yl-1H-indol-3-yl)-pyr-role-2,5-dione], the IC50 – broadly, the concentration at which inhibition is half-maximal – on human GSK-3β (setting [6]) is 30 ± 4 nM.

Molecule `COc1ccc2c(C3=C(c4cn(C5CCNCC5)c5ccccc45)C(=O)NC3=O)coc2c1` [Compound 3b, 3-(6-Methoxy-benzofuran-3-yl)-4-(1-piperidin-4-yl-1H-indol-3-yl)-pyrrole-2,5-dione] registered a 50% inhibitory concentration (IC50) at human GSK-3β of 629 ± 32 nM. Turning to `COc1cccc2c(C3=C(c4cn(C5CCNCC5)c5ccccc45)C(=O)NC3=O)coc12` [Compound 3c, 3-(7-Methoxy-benzofuran-3-yl)-4-(1-piperidin-4-yl-1H-indol-3-yl)-pyrrole-2,5-dione], at human GSK-3β, half-maximal inhibition (IC50) was put at 134 ± 5 nM. Same read-out and setting: next, `O=C1NC(=O)C(c2cn(C3CCN(C(=O)c4ccccn4)CC3)c3ccccc23)=C1c1coc2ccccc12` [Compound 3l, 3-Benzofuran-3-yl-4-{1-[1-(pyridine-2-carbonyl)-piperidin-4-yl]-1H-indol-3-yl}-pyrrole-2,5-dione]: 6 ± 1 nM.

In turn, `COc1cccc2c(C3=C(c4cn(C5CCNCC5)c5ccc(F)cc45)C(=O)NC3=O)coc12` [Compound 3g, 3-(5-Fluoro-1-piperidin-4-yl-1H-indol-3-yl)-4-(7-methoxy-benzo-furan-3-yl)-pyrrole-2,5-dione] displayed an IC50 against human GSK-3β of 28 ± 4 nM.

With `O=C1NC(=O)C(c2cn(C3CCNCC3)c3ccccc23)=C1c1coc2ccccc12` [Compound 3a, 3-Benzofuran-3-yl-4-(1-piperidin-4-yl-1H-indol-3-yl)-pyrrole-2,5-dione], the “compound remained after incubation with liver microsomes” value in [1] and in series [2] was “more than 83%” each time. In the series on 15 kinases, the kinase selectivity entry is “reasonably selective amongst other kinases with the exception of PKA and PKC-b2”. The molecule further displayed a CYP1A2 inhibition at CYP1A2 of at most 30%. At CYP2B6, this molecule came in with a CYP2B6 inhibition of at most 30%. Further, the “activity in the Amph/CDP assay” value in the series on C57BL/6J male mice [3] (3 mgkg^−1 i.p., 5 min pretreatment) was “not active”. Also, in the series on C57BL/6J male mice [3] (doses higher than 10 mgkg^−1), the baseline locomotor activity entry is on record as “reductions in baseline locomotor activity”. In series [4], the aqueous solubility worked out at 196 mgL^−1. This molecule also displayed a CYP2C9 inhibition at CYP2C9 of at most 30%. At CYP2D6, this molecule had a CYP2D6 inhibition of at most 30%. Also, the figures for the “prepulse inhibition (PPI)” value with C57BL/6J male mice [5] (10 mgkg^−1 i.p.) and with C57BL/6J male mice [5] (25 mgkg^−1 i.p.) were “not active” and “enhanced PPI”, respectively. Besides, the CYP3A4 inhibition at CYP3A4 was at most 30%. In the series on ClockΔ19 mutant mice, the “locomotor hyperactivity in response to novelty (beam breaks)” value was “attenuation of the locomotor hyperactivity”. Also, on CYP2C19, the CYP2C19 inhibition was at most 30%. The same molecule displayed an IC50 at human GSK-3β of 67 ± 6 nM. `O=C1NC(=O)C(c2cn(C3CCN(Cc4ccccn4)CC3)c3ccccc23)=C1c1coc2ccccc12` [Compound 3i, 3-Benzofuran-3-yl-4-[1-(1-pyridin-2-ylmethyl-piperidin-4-yl)-1H-indol-3-yl]-pyrrole-2,5-dione]: the IC50 on human GSK-3β is 110 ± 4 nM. `O=C1NC(=O)C(c2cn(C3CCNCC3)c3ccc(Br)cc23)=C1c1coc2ccccc12` [3 f, 3-Benzofuran-3-yl-4-(5-bromo-1-piperidin-4-yl-1H-indol-3-yl)-pyr-role-2,5-dione] registered an IC50 on human GSK-3β (setting [6]) of 684 ± 17 nM. Turning to `O=C1NC(=O)C(c2cn(C3CCN(Cc4ccncc4)CC3)c3ccccc23)=C1c1coc2ccccc12` [Compound 3j, 3-Benzofuran-3-yl-4-[1-(1-pyridin-4-ylmethyl-piperidin-4-yl)-1H-indol-3-yl]-pyrrole-2,5-dione], the IC50 against human GSK-3β was 65 ± 4 nM. Same read-out and setting: next, `O=C1NC(=O)C(c2cn(C3CCN(C(=O)c4cnccn4)CC3)c3ccccc23)=C1c1coc2ccccc12` [Compound 3o, 3-Benzofuran-3-yl-4-{1-[1-(pyrazine-2-carbonyl)-piperidin-4-yl]-1H-indol-3-yl}-pyrrole-2,5-dione]: 4 ± 1 nM; `O=C1NC(=O)C(c2cn(C3CCN(C(=O)N4CCOCC4)CC3)c3ccccc23)=C1c1coc2ccccc12` [Compound 3k, 3-Benzofuran-3-yl-4-{1-[1-(morpholine-4-carbonyl)-piperidin-4-yl]-1H-indol-3-yl}-pyrrole-2,5-dione]: 10 ± 2 nM. For the molecule `O=C1NC(=O)C(c2cn(C3CCNCC3)c3ccc(Cl)cc23)=C1c1coc2ccccc12` [Compound 3e, 3-Benzofuran-3-yl-4-(5-chloro-1-piperidin-4-yl-1H-indol-3-yl)-pyr-role-2,5-dione], half-maximal inhibition against human GSK-3β (setting [6]) (IC50) required 272 ± 27 nM. At human GSK-3β, `CN1CCC(n2cc(C3=C(c4coc5ccccc45)C(=O)NC3=O)c3ccccc32)CC1` [Compound 3h, 3-Benzofuran-3-yl-4-[1-(1-methyl-piperidin-4-yl)-1H-indol-3-yl]-pyrrole-2,5-dione] displayed an IC50 of 155 ± 2 nM. For the molecule `O=C1NC(=O)C(c2cn(C3CCN(C(=O)c4ccncc4)CC3)c3ccccc23)=C1c1coc2ccccc12` [Compound 3n, 3-Benzofuran-3-yl-4-{1-[1-(pyridine-4-carbonyl)-piperidin-4-yl]-1H-indol-3-yl}-pyrrole-2,5-dione], on human GSK-3β, the IC50 amounted to 4 ± 1 nM. Molecule `NCC(=O)N1CCC(n2cc(C3=C(c4coc5ccccc45)C(=O)NC3=O)c3ccccc32)CC1` [Compound 3p, 3-{1-[1-(2-Amino-acetyl)-piperidin-4-yl]-1H-indol-3-yl}-4-benzofuran-3-yl-pyrrole-2,5-dione] gave an IC50 against human GSK-3β of 55 ± 2 nM. The molecule `Cc1nonc1C(=O)N1CCC(n2cc(C3=C(c4coc5ccccc45)C(=O)NC3=O)c3ccccc32)CC1` [Compound 3q, 3-Benzofuran-3-yl-4-{1-[1-(4-methyl-furazan-3-carbonyl)-piperidin-4-yl]-1H-indol-3-yl}-pyrrole-2,5-dione] gave an IC50 on human GSK-3β of 25 ± 2 nM.

With `O=C1NC(=O)C(c2cn(C3CCN(C(=O)c4cccnc4)CC3)c3ccccc23)=C1c1coc2ccccc12` [Compound 3m, 3-Benzofuran-3-yl-4-{1-[1-(pyridine-3-carbonyl)-piperidin-4-yl]-1H-indol-3-yl}-pyrrole-2,5-dione], the IC50 against human GSK-3β was 8 ± 2 nM.

Values taken from publication PMC3428230 (ChemMedChem, 2011).
